# Assay results published in ChEMBL document CHEMBL1152293, “Discovery of novel, potent and bioavailable proline-urea based macrocyclic HCV NS3/4A protease inhibitors” (Bioorg Med Chem Lett, 2008).
# pEC50, pKi: −log10 of the molar value.
# How the values were obtained:
# [1] = Inhibition of full length HCV NS3/4A protease; parameters: species or system Hepacivirus hominis
# [2] = test system: Hepatitis C virus; assay: Antiviral activity against HCV infected in human Huh7 cells after 48 hrs by luciferase based replicon assay; assay type: functional, organism-based, Hepacivirus hominis; details: Huh-7, 48 h
# [3] = Apparent permeability across apical to basolateral side in human Caco-2 cells; assay type: ADME, cell-based
# [4] = Metabolic stability in rat liver microsomes at 5 uM after 15 mins; assay type: ADME, Microsome
# Method in brief: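 Rat liver microsomes at 1 mg protein/mL were incubated with 5 μM test compound at 37 °C for 15 min. Stability is expressed as % of compound metabolized.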
# [5] = Clearance in Sprague-Dawley rat at 2 mg/kg, iv; assay type: ADME, organism-based; parameters: dose 2 mg/kg, route intravenous; details: in vivo
# Method in brief: (§1)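 Male Sprague–Dawley rats (n = 2 per route) received a single intravenous dose of 2 mg/kg or an oral dose of 10 mg/kg in 50% PEG-400 in water. Plasma levels were averaged, and PK parameters were calculated. Bioavailability was derived from the iv and oral arms.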
# [6] = Volume of distribution in Sprague-Dawley rat at 2 mg/kg, iv; assay type: ADME, organism-based; parameters: dose 2 mg/kg, route intravenous; details: in vivo; method in brief: as §1
# [7] = AUC in Sprague-Dawley rat at 2 mg/kg, iv; assay type: ADME, organism-based; parameters: dose 2 mg/kg, route intravenous; details: plasma; method in brief: as §1
# [8] = AUC in Sprague-Dawley rat at 10 mg/kg, po; assay type: ADME, organism-based; parameters: dose 10 mg/kg, route oral; details: plasma; method in brief: as §1
# [9] = Cmax in Sprague-Dawley rat at 10 mg/kg, po; assay type: ADME, organism-based; parameters: dose 10 mg/kg, route oral; details: in vivo; method in brief: as §1
# [10] = Tmax in Sprague-Dawley rat at 10 mg/kg, po; assay type: ADME, organism-based; parameters: dose 10 mg/kg, route oral; details: in vivo; method in brief: as §1
# [11] = Half life in Sprague-Dawley rat at 10 mg/kg, po; assay type: ADME, organism-based; parameters: dose 10 mg/kg, route oral; details: in vivo; method in brief: as §1
# [12] = Oral bioavailability in Sprague-Dawley rat at 10 mg/kg; assay type: ADME, organism-based; details: in vivo; method in brief: as §1
# [13] = Ratio of drug level in liver to plasma of Sprague-Dawley rat at 10 mg/kg, po after 8 hrs
# [14] = Ratio of drug level in liver to plasma of Sprague-Dawley rat at 10 mg/kg, po after 6 hrs
# [15] = Bioavailability in Sprague-Dawley rat at 2 mg/kg, iv and 10 mg/kg, po; assay type: ADME, organism-based; details: in vivo; method in brief: as §1
# [16] = Cytotoxicity against human HuH7 cells; assay type: cell-based, Huh-7
# [17] = Selectivity index, ratio of CC50 for human Huh7 cells to EC50 for HCV; parameters: species or system Huh-7
compound,measurement,setting,value
COc1ccc2c(O[C@@H]3C[C@H]4C(=O)N[C@]5(C(=O)O)C[C@H]5/C=C\CCCCCN(C)C(=O)N4C3)cc(-c3ccccc3)nc2c1,pKi,[1],8.00
same,pEC50,[2],5.35
COc1ccc2c(O[C@@H]3C[C@H]4C(=O)N[C@]5(C(=O)O)C[C@H]5/C=C\CCCCC[C@H](NC(=O)OC(C)(C)C)C(=O)N4C3)cc(-c3ccccc3)nc2c1,pKi,[1],7.96
same,pEC50,[2],7.11
COc1ccc2c(O[C@@H]3C[C@H]4C(=O)N[C@]5(C(=O)O)C[C@H]5/C=C\CCCCCN(NC(=O)OC(C)(C)C)C(=O)N4C3)cc(-c3ccccc3)nc2c1,pKi,[1],6.22
same,pEC50,[2],< 5.00
COc1ccc2c(O[C@@H]3C[C@H]4C(=O)N[C@]5(C(=O)NS(=O)(=O)C6CC6)C[C@H]5/C=C\CCCCCN(C)C(=O)N4C3)cc(-c3ccccc3)nc2c1,pKi,[1]; read-out: Ki,8.00
same,pEC50,[2],5.35
COc1ccc2c(O[C@@H]3C[C@H]4C(=O)N[C@]5(C(=O)NS(=O)(=O)C6CC6)C[C@H]5/C=C\CCCCCNC(=O)N4C3)cc(-c3nccs3)nc2c1,pKi,[1]; read-out: Ki,9.52
same,pEC50,[2],7.96
same,Papp A→B,[3],0.4 ×10⁻⁶ cm/s
COc1ccc2c(O[C@@H]3C[C@H]4C(=O)N[C@]5(C(=O)NS(=O)(=O)C6CC6)C[C@H]5/C=C\CCCCCNC(=O)N4C3)cc(-c3nc(C(C)C)cs3)nc2c1Cl,pKi,[1]; read-out: Ki,10.00
same,pEC50,[2],8.66
same,Papp A→B,[3],22 ×10⁻⁶ cm/s
same,"metabolized at 0.25 h, 5 µM",[4],45%
COc1ccc2c(O[C@@H]3C[C@H]4C(=O)N[C@]5(C(=O)NS(=O)(=O)C6CC6)C[C@H]5/C=C\CCCCOC(=O)N4C3)cc(-c3ccccc3)nc2c1,pKi,[1]; read-out: Ki,9.46
same,pEC50,[2],7.21
COc1ccc2c(O[C@@H]3C[C@H]4C(=O)N[C@]5(C(=O)NS(=O)(=O)C6CC6)C[C@H]5/C=C\CCCCN(C)C(=O)N4C3)cc(-c3ccccc3)nc2c1,pKi,[1]; read-out: Ki,9.40
same,pEC50,[2],7.36
COc1ccc2c(O[C@@H]3C[C@H]4C(=O)N[C@]5(C(=O)NS(=O)(=O)C6CC6)C[C@H]5/C=C\CCCCCNC(=O)N4C3)cc(-c3ccccc3)nc2c1,pKi,[1]; read-out: Ki,9.62
same,pEC50,[2],7.82
COc1ccc2c(O[C@@H]3C[C@H]4C(=O)N[C@]5(C(=O)NS(=O)(=O)C6(C)CC6)C[C@H]5/C=C\CCCCCNC(=O)N4C3)cc(-c3nc(C(C)C)cs3)nc2c1Cl,pKi,[1]; read-out: Ki,10.00
same,pEC50,[2],8.40
same,Papp A→B,[3],29 ×10⁻⁶ cm/s
same,"metabolized at 0.25 h, 5 µM",[4],21%
COc1ccc2c(O[C@@H]3C[C@H]4C(=O)N[C@]5(C(=O)NS(=O)(=O)C6CC6)C[C@H]5/C=C\CCCCN(C)C(=O)N4C3)cc(-c3nc(C(C)C)cs3)nc2c1,pKi,[1]; read-out: Ki,9.35
same,pEC50,[2],7.59
same,clearance,[5],27.5 mL/min/kg
same,Vd,[6],4.5 L/kg
same,AUC,[7],1.65 µM·h
same,AUC,[8],3.12 µM·h
same,Cmax,[9],730 nM
same,Tmax,[10],1.25 h
same,half-life,[11],2.55 h
same,bioavailability,[12],37%
same,liver/plasma ratio at 8 h,[13],12
COc1ccc2c(O[C@@H]3C[C@H]4C(=O)N[C@]5(C(=O)NS(=O)(=O)C6CC6)C[C@H]5/C=C\CCCCNC(=O)N4C3)cc(-c3nc(C(C)C)cs3)nc2c1,pKi,[1]; read-out: Ki,9.30
same,pEC50,[2],8.30
same,clearance,[5],15.7 mL/min/kg
same,Vd,[6],1.6 L/kg
same,AUC,[7],3 µM·h
same,AUC,[8],0.19 µM·h
same,Cmax,[9],26 nM
same,Tmax,[10],2 h
same,half-life,[11],3.8 h
same,bioavailability,[12],1.3%
same,Papp A→B,[3],3 ×10⁻⁶ cm/s
same,liver/plasma ratio at 6 h,[14],9.5
COc1ccc2c(O[C@@H]3C[C@H]4C(=O)N[C@]5(C(=O)NS(=O)(=O)C6(C)CC6)C[C@H]5/C=C\CCCCCNC(=O)N4C3)cc(-c3nc(C(C)C)cs3)nc2c1C,pKi,[1]; read-out: Ki,9.70
same,pEC50,[2],8.17
same,bioavailability,[15],11%
COc1ccc2c(O[C@@H]3C[C@H]4C(=O)N[C@]5(C(=O)NS(=O)(=O)C6CC6)C[C@H]5/C=C\CCCCCN(C)C(=O)N4C3)cc(-c3nc(C(C)C)cs3)nc2c1,pKi,[1]; read-out: Ki,7.92
same,pEC50,[2],6.15
COc1ccc2c(O[C@@H]3C[C@H]4C(=O)N[C@]5(C(=O)NS(=O)(=O)C6CC6)C[C@H]5/C=C\CCCCCOC(=O)N4C3)cc(-c3ccccc3)nc2c1,pKi,[1]; read-out: Ki,8.62
same,pEC50,[2],6.34
COc1ccc2c(O[C@@H]3C[C@H]4C(=O)N[C@]5(C(=O)NS(=O)(=O)C6CC6)C[C@H]5/C=C\CCCCCNC(=O)N4C3)cc(-c3cscn3)nc2c1,pEC50,[2],7.01
COc1ccc2c(O[C@@H]3C[C@H]4C(=O)N[C@]5(C(=O)NS(=O)(=O)C6CC6)C[C@H]5/C=C\CCCCCNC(=O)N4C3)cc(-c3nc(C(C)C)cs3)nc2c1C,pKi,[1]; read-out: Ki,10.30
same,pEC50,[2],8.77
same,"metabolized at 0.25 h, 5 µM",[4],23%
COc1ccc2c(O[C@@H]3C[C@H]4C(=O)N[C@]5(C(=O)NS(=O)(=O)C6(C)CC6)C[C@H]5/C=C\CCCCCNC(=O)N4C3)cc(-c3nc(C(C)C)cs3)nc2c1,pKi,[1]; read-out: Ki,10.00
same,CC50,[16]; Huh-7 cells,> 50000 nM
same,Activity,[16]; huh-7,Non-toxic
same,pEC50,[2],8.35
same,clearance,[5],9.83 mL/min/kg
same,Cmax,[9],1710 nM
same,bioavailability,[12],54%
same,Papp A→B,[3],30 ×10⁻⁶ cm/s
same,"metabolized at 0.25 h, 5 µM",[4],89%
same,bioavailability,[15],54%
same,Selectivity Index,[17],>10000
same,liver/plasma ratio at 6 h,[14],105
COc1ccc2c(O[C@@H]3C[C@H]4C(=O)N[C@]5(C(=O)NS(=O)(=O)C6CC6)C[C@H]5/C=C\CCCCCNC(=O)N4C3)cc(-c3nc(C(C)C)cs3)nc2c1,pKi,[1]; read-out: Ki,9.70
same,pEC50,[2],8.30
same,clearance,[5],9.17 mL/min/kg
same,Vd,[6],1.46 L/kg
same,AUC,[7],7.09 µM·h
same,AUC,[8],6.97 µM·h
same,Cmax,[9],950 nM
same,Tmax,[10],1.25 h
same,half-life,[11],5.4 h
same,bioavailability,[12],20%
same,Papp A→B,[3],10 ×10⁻⁶ cm/s
same,"metabolized at 0.25 h, 5 µM",[4],93%
same,bioavailability,[15],20%
same,liver/plasma ratio at 6 h,[14],29
COc1ccc2c(O[C@@H]3C[C@H]4C(=O)N[C@]5(C(=O)NS(=O)(=O)C6CC6)C[C@H]5/C=C\CCCCNC(=O)N4C3)cc(-c3ccccc3)nc2c1,pKi,[1]; read-out: Ki,8.82
same,pEC50,[2],7.85
